Experimental data pooled from the literature.
Each line is one published result; the experiments were not run side by side.
INSR: Insulin receptor (INSR, Homo sapiens, UniProt P06213)

| SMILES | target | assay | setting | endpoint | result |
| --- | --- | --- | --- | --- | --- |
| O=C(CSc1nc2nccnc2c(=O)n1CCc1ccccc1)Nc1nccs1 | INSR | enzyme activity, inhibitor | 10 µM | inhibition | 5% |
| CO[C@@H](C)c1c(Nc2ccc([C@H](N(C)C(=O)C3CCS(=O)(=O)CC3)C(F)(F)F)cc2)cnc2cc(Cl)nn12 | INSR | cell-free assay, competition with immobilised ligand | 1 µM | remaining binding | 87% |
| CN(C)C1CCN(CC#Cc2nn(C3CCCC3)c3nc(NCc4ccccc4)ncc23)C1 (stereo not drawn) | INSR | enzyme activity, inhibitor, FRET | 1 µM | inhibition | 8% |
| C[C@@H]1CN(c2cc(-c3nn(C)c4ccc(OC5(C)CC5)cc34)ncn2)C[C@H](C)O1 | INSR | cell-free assay, competition with immobilised ligand | 1 µM | remaining binding | 100% |
| CNc1cccc2cc(C(=O)Nc3ccc(C(=O)O)cc3)c(=O)[nH]c12 | INSR | enzyme activity, inhibitor | 10 µM | inhibition | 5.2% |
| CN1CC(Oc2cnc(C#N)cc2-c2ccn3nc(NC(=O)C4CC4)cc3c2)C1 | INSR | enzyme activity, inhibitor | 1 µM | inhibition | -2% |
| N#CCCc1ccc2c(c1)-c1[nH]c3ccc([N+](=O)[O-])cc3c1CC(=O)N2 | INSR | cell-free assay | 0.5 µM | remaining signal | 94.1% |
| Cc1cc(NC(=O)c2cccc3cc(-c4cccc5[nH]nc(N)c45)ccc23)ccc1F | INSR | enzyme activity, inhibitor | 0.1 µM | activity vs control | 107% |
| Cc1ccc(C(=O)NCc2ccsc2)cc1C#Cc1cn(C(C)C)c2ncnc(N)c12 | Insulin receptor, phosphorylated (INSR, Homo sapiens, UniProt P06213) | enzyme activity, inhibitor | 1 µM | activity vs control | 95% |
| CN(c1ncccc1CNc1nc(Nc2ccc3c(c2)CC(=O)N3)ncc1C(F)(F)F)S(C)(=O)=O | INSR | enzyme activity, inhibitor | 1 µM | inhibition | 57.2% |
| CNC(=O)c1cc(Oc2ccc(NC(=O)Nc3ccc(Cl)c(C(F)(F)F)c3)cc2)ccn1 | INSR | enzyme activity, inhibitor | 0.3 µM | inhibition | 3% |
| O=C1CCc2cc(Nc3cc(OC4CCOCC4)c([N+](=O)[O-])cc3Cl)ccc2N1 | INSR | cell-free assay, competition with immobilised ligand | 1 µM | remaining binding | 93% |
| CNCc1ccc(-c2cc(-c3nc(-c4ccc(S(=O)(=O)C(C)C)cc4)cnc3N)on2)cc1 | INSR | enzyme activity, inhibitor | 2 µM | inhibition | 0% |
| O=C(NC[C@@H]1[C@H]2CN(C(=O)OCc3cc(C(F)(F)F)cc(C(F)(F)F)c3)C[C@@H]12)c1ccc2[nH]nnc2c1 | INSR | cell-free assay, competition with immobilised ligand | 1 µM | remaining binding | 83% |
| COc1cc2ncnc(Nc3ccc(Oc4ccccc4)cc3C)c2cc1OC | INSR | enzyme activity, inhibitor | 1 µM | inhibition | -1% |
| N#CC1(c2ccccn2)CCN(Cc2cc(C(=O)N3CCCC3)c(=O)n3ccccc23)CC1 | INSR | cell-free assay, competition with immobilised ligand | 1 µM | remaining binding | 88% |
| Cc1ccc(C(=O)Nc2ccc(CN3CCN(C)CC3)c(C(F)(F)F)c2)cc1C#Cc1cnc2cccnn12 | INSR | cell-free assay | 23.5 nM | remaining signal | 85% |
| Cc1ccc(NC(=O)c2ccc(C)c(C(F)(F)F)c2)cc1C#Cc1nn(C2CCC(O)CC2)c2ncnc(N)c12 (stereo not drawn) | INSR | cell-free assay | 10 µM | remaining signal | 97% |
| CC/C(=N\NC(=O)NCc1cccc(O)c1)c1ccc(O)c(C)c1O | INSR | enzyme activity, inhibitor | 0.1 µM | inhibition | 0.1% |
| Cc1ccc(Nc2nccc(N(C)c3ccc4c(C)n(C)nc4c3)n2)cc1S(N)(=O)=O | INSR | enzyme activity, inhibitor | 10 µM | inhibition | 27% |
| CSc1cccnc1N1CCN(Cc2nc3ccccc3[nH]2)CC1 | INSR | cell-free assay, competition with immobilised ligand | 1 µM | remaining binding | 85% |
| O=C1NC(=O)c2cc(Nc3ccc(F)cc3)c(Nc3ccc(F)cc3)cc21 | INSR | cell-free assay | 0.5 µM | remaining signal | 98.3% |
| O=C(O)[C@H]1[C@H](Cn2nnc3ccccc3c2=O)CC[C@@H]1C(=O)c1ccc(OCCC2CCOCC2)cc1 | INSR | cell-free assay, competition with immobilised ligand | 1 µM | remaining binding | 78% |
| COc1cc(/C=C/C(=O)CC(=O)/C=C/c2ccc(O)c(OC)c2)ccc1O | INSR | enzyme activity, inhibitor | 1 µM | activity vs control | 46% |
